Assay results reported in ChEMBL document CHEMBL4699593, “Identification of 2,4-Disubstituted Imidazopyridines as Hemozoin Formation Inhibitors with Fast-Killing Kinetics and In Vivo Efficacy in the Plasmodium falciparum NSG Mouse Model” (J Med Chem, 2020).
In brackets after ≈: the same amount, converted by molar mass.

What was measured:
Plasmodium falciparum [1] = experiment: Antiplasmodial activity against multidrug-sensitive asexual blood stage Plasmodium falciparum NF54 strain assessed as reduction in parasite growth after 72 hrs by NBT reagent based LDH assay; assay type: functional, organism-based; conditions: NF54, 72 h
[2] = Aqueous solubility of compound in phosphate buffer saline at pH 6.5 incubated for 20 hrs under shaking condition by shake-flask method based HPLC-DAD analysis; assay type: physicochemical; conditions: phosphate buffered saline
Summary of the method: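 Equilibrium aqueous solubility was measured at pH 6.5 using a miniaturized shake-flask method.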

Plasmodium falciparum [3] = experiment: Antiplasmodial activity against multidrug-resistant asexual blood stage Plasmodium falciparum K1 strain assessed as reduction in parasite growth after 72 hrs by NBT reagent based LDH assay; assay type: functional, organism-based; conditions: K1, 72 h
Summary of the method: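 Asexual blood-stage K1 (multidrug-resistant) parasites were read out by the parasite lactate dehydrogenase (pLDH) assay. […] Most individual values varied less than 2× (maximum 3×).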

CHO = experiment: Cytotoxicity against CHO cells assessed as reduction in cell viability by MTT assay; assay type: cell-based, Cricetulus griseus; conditions: chinese hamster
Summary of the method: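 Cytotoxicity was measured in Chinese hamster ovary (CHO) cells and reported as CC50. The selectivity index is CC50 divided by NF54 IC50.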

[4] = molecular target: Voltage-gated inwardly rectifying potassium channel KCNH2 (Homo sapiens, UniProt Q12809); experiment: Inhibition of human ERG by patch clamp method
Voltage-gated inwardly rectifying potassium channel KCNH2, sequence (Q12809 whole entry): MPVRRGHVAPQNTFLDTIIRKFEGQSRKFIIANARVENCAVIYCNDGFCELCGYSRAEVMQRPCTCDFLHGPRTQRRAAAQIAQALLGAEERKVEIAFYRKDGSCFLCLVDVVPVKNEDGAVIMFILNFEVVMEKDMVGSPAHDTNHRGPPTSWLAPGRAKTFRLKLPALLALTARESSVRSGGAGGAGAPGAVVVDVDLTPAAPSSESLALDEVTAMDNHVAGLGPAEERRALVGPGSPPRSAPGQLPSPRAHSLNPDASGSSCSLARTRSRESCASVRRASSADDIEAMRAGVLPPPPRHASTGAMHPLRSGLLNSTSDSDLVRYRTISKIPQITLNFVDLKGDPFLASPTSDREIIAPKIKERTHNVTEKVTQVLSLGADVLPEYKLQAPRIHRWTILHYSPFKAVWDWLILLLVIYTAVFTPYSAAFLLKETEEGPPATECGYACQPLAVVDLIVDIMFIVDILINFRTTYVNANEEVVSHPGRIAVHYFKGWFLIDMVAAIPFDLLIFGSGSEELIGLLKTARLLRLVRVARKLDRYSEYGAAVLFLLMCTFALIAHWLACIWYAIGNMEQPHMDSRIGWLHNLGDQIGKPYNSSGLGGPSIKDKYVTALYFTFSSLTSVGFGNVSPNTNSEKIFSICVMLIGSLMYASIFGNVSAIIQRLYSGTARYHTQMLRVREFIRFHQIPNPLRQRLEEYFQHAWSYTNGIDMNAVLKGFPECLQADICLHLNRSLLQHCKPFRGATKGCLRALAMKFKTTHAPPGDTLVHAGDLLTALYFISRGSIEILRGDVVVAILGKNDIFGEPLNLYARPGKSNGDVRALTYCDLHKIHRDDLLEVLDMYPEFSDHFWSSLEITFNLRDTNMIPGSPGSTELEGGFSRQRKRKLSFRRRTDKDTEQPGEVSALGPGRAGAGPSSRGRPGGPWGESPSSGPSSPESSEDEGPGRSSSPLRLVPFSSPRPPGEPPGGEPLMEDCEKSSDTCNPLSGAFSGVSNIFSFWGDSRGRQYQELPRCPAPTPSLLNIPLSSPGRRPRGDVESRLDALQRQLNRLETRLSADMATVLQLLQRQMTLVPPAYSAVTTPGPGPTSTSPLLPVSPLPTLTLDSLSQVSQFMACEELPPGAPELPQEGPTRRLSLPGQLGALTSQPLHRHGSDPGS

[5] = Selectivity index, ratio of CC50 for cytotoxicity against CHO cells assessed as reduction in cell viability to IC50 for antiplasmodial activity against multidrug-sensitive Plasmodium falciparum NF54 assessed as reduction in parasite growth; assay type: toxicity, cell-based; conditions: hamster, read-out: Ratio CC50/IC50

SMILES	IC50 (Plasmodium falciparum [1])	solubility thermodynamic at 20 h [2]	IC50 (Plasmodium falciparum [3])	CC50 (CHO)	IC50 [4]	selectivity ratio [5]
CN1CCN(CC2CCN(c3ccnc4[nH]c(-c5cc(F)cc(F)c5)nc34)CC2)CC1	530 nM	< 5 µM				
CN1CCN(c2nccc3[nH]c(-c4cccc(OC(F)(F)F)c4)nc23)CC1	490 nM					
CN1CCN(C2CCN(c3nccc4[nH]c(-c5cccc(S(C)(=O)=O)c5)nc34)CC2)CC1	450 nM	190 µM (≈ 86.4 µg/mL)	1500 nM	> 50000 nM		
CN1CCN(CC2CCN(c3nccc4[nH]c(-c5cccc(C(=O)N(C)C)c5)nc34)CC2)CC1	1000 nM	180 µM (≈ 83.1 µg/mL)		> 50000 nM		
Fc1ccc(-c2nc3c(N4CCN5CCC4CC5)nccc3[nH]2)cc1F	79 nM	200 µM (≈ 71.1 µg/mL)	430 nM	28000 nM		
CN1CCN(CC2CCN(c3nccc4[nH]c(-c5cccc(C(=O)O)c5)nc34)CC2)CC1	> 10000 nM	195 µM (≈ 84.7 µg/mL)		> 50000 nM		
Fc1ccc(-c2nc3c(C4CCNCC4)nccc3[nH]2)cc1F	> 10000 nM	200 µM (≈ 62.9 µg/mL)				
Fc1ccc(-c2nc3c(N4CCN(CC(F)(F)F)CC4)nccc3[nH]2)cc1F	2300 nM	10 µM (≈ 3.97 µg/mL)		39000 nM		
CN1CCOC2(CCN(c3nccc4[nH]c(-c5cc(F)cc(F)c5)cc34)CC2)C1					≤ 3000 nM	
CN1CCN(CC2CCN(c3nccc4[nH]c(-c5cc(F)cc(F)c5)cc34)CC2)CC1	14 nM	140 µM (≈ 59.6 µg/mL)	92 nM	2600 nM	5000 nM	
Fc1ccc(-c2nc3c(N4CCOCC4)nccc3[nH]2)cc1F	3100 nM					
C[C@@H]1CN(c2nccc3[nH]c(-c4ccc(F)c(F)c4)nc23)C[C@H](C)N1C	260 nM	50 µM (≈ 17.9 µg/mL)	720 nM	> 50000 nM		
NC1CCN(c2nccc3[nH]c(-c4ccc(F)c(F)c4)nc23)CC1	110 nM	200 µM (≈ 65.9 µg/mL)	910 nM	8200 nM		
CN1CCN(CC2CCN(c3cccc4[nH]c(-c5cc(F)cc(F)c5)nc34)CC2)CC1	830 nM	200 µM (≈ 85.1 µg/mL)	1500 nM	22000 nM	> 30000 nM	
CN1CCN(C2CCN(c3nccc4[nH]c(-c5cccc(C#N)c5)nc34)CC2)CC1	110 nM		580 nM	16000 nM		
Fc1cc(F)cc(-c2nc3c(N4CCC(CN5CCC(F)(F)CC5)CC4)nccc3[nH]2)c1	200 nM	< 5 µM	310 nM	26000 nM		
CN1CCN(C2CCN(c3nccc4[nH]c(-c5ccc(F)c(C(F)(F)F)c5)nc34)CC2)CC1	58 nM	195 µM (≈ 90.2 µg/mL)	80 nM	4800 nM		
CN1CCN(CC2CCN(c3nccc4c3nc(-c3cc(F)cc(F)c3)n4C)CC2)CC1	> 3000 nM	150 µM (≈ 66.1 µg/mL)				
C[C@@H]1CN(c2nccc3[nH]c(-c4ccc(F)c(F)c4)nc23)C[C@H](C)N1	76 nM	190 µM (≈ 65.2 µg/mL)	450 nM	6500 nM		
CN(C)C1CCN(c2nccc3[nH]c(-c4cccc(OC(F)(F)F)c4)nc23)CC1	140 nM	180 µM (≈ 73 µg/mL)	190 nM			
CN1CCN(CC2CCN(c3ncnc4[nH]c(-c5cc(F)cc(F)c5)nc34)CC2)CC1	1800 nM	55 µM (≈ 23.5 µg/mL)				
CN1CCN([C@H]2CC[C@@H](Nc3nccc4[nH]c(-c5cc(F)cc(F)c5)nc34)CC2)CC1	160 nM	200 µM (≈ 85.3 µg/mL)	310 nM	14000 nM		
Fc1cc(F)cc(-c2nc3c(N4CCC(CN5CCOCC5)CC4)nccc3[nH]2)c1	290 nM	25 µM (≈ 10.3 µg/mL)	390 nM	> 50000 nM		
Fc1ccc(-c2nc3c(N4CCCNCC4)nccc3[nH]2)cc1F	210 nM	165 µM (≈ 54.3 µg/mL)	1000 nM	7200 nM		
Fc1ccc(-c2nc3c(N4CCNCC4)nccc3[nH]2)cc1F	170 nM	150 µM (≈ 47.3 µg/mL)	970 nM	8100 nM	3400 nM	
CN1CCN(CC2CCN(c3nccc4[nH]c(-c5cccc(OCCN)c5)nc34)CC2)CC1	2200 nM	200 µM (≈ 89.9 µg/mL)				
CN1CCN(CC2CCN(c3nccc4[nH]c(-c5ccc(F)c(F)c5)nc34)CC2)CC1	< 20 nM	195 µM (≈ 83.2 µg/mL)	27 nM	7400 nM		370

SMILES	IC50 (Plasmodium falciparum [1])	solubility thermodynamic at 20 h [2]	IC50 (Plasmodium falciparum [3])	CC50 (CHO)	IC50 [4]	selectivity ratio [5]
CN1CCN(C(=O)C2CCN(c3nccc4[nH]c(-c5ccc(F)c(F)c5)nc34)CC2)CC1	100 nM	200 µM (≈ 88.1 µg/mL)	380 nM	> 50000 nM	12000 nM	
CN1CCN(C2CCN(c3nccc4[nH]c(-c5cc(F)cc(F)c5)cc34)CC2)CC1					4000 nM	
Fc1cc(F)cc(-c2nc3c(N4CCC(CN5CCNCC5)CC4)nccc3[nH]2)c1	38 nM	190 µM (≈ 78.4 µg/mL)	240 nM	20000 nM		
CN1CCN(C2CCN(c3nccc4[nH]c(-c5ccc(F)c(F)c5)nc34)CC2)CC1	46 nM	130 µM (≈ 53.6 µg/mL)	220 nM	5000 nM		110
CN1CCN(CC2CCN(c3nccc4[nH]c(-c5ccc(F)c(Cl)c5)nc34)CC2)CC1	< 12 nM	155 µM (≈ 68.7 µg/mL)	25 nM	850 nM		
CN1CCCN(c2nccc3[nH]c(-c4cc(F)cc(F)c4)nc23)CC1					400 nM	
CN1CCN(CC2CCN(c3nccc4[nH]c(-c5cc(F)cc(C(F)(F)F)c5)nc34)CC2)CC1	54 nM	165 µM (≈ 78.6 µg/mL)	89 nM	3100 nM		
OCCN1CCN(c2nccc3[nH]c(-c4ccc(F)c(F)c4)nc23)CC1	570 nM	95 µM (≈ 34.1 µg/mL)	1400 nM			
CN1CCN(C[C@H]2CCCN(c3nccc4[nH]c(-c5cc(F)cc(F)c5)nc34)C2)CC1	73 nM	200 µM (≈ 85.3 µg/mL)	170 nM	7900 nM		
CN1CCN(C2CCN(c3nccc4[nH]c(-c5cccc(OC(F)(F)F)c5)nc34)CC2)CC1	64 nM	190 µM (≈ 87.5 µg/mL)	91 nM	3000 nM		47
CN1CCN(CC2CCN(c3nccc4[nH]c(C5CCCC5)nc34)CC2)CC1	9300 nM	< 5 µM				
CN1CCN([C@H]2CC[C@H](Nc3nccc4[nH]c(-c5cc(F)cc(F)c5)nc34)CC2)CC1	130 nM	200 µM (≈ 85.3 µg/mL)	240 nM	11000 nM		
COC(=O)c1cccc(-c2nc3c(N4CCC(N5CCN(C)CC5)CC4)nccc3[nH]2)c1	79 nM		280 nM	34000 nM		
CN1CCN(CC2CCN(c3nccc4[nH]c(-c5ccc(F)c(C(F)(F)F)c5)nc34)CC2)CC1	50 nM	165 µM (≈ 78.6 µg/mL)	17 nM	3100 nM		
CN1CCN(CC2CCN(c3nccc4[nH]c(-c5cccc(OC(F)(F)F)c5)nc34)CC2)CC1	< 20 nM	200 µM (≈ 94.9 µg/mL)	12 nM	950 nM		47
O=C1CN(c2nccc3[nH]c(-c4ccc(F)c(F)c4)nc23)CCN1	> 10000 nM	< 5 µM				
CN1CCN(C[C@@H]2CCCN(c3nccc4[nH]c(-c5cc(F)cc(F)c5)nc34)C2)CC1	28 nM	145 µM (≈ 61.8 µg/mL)	130 nM	3200 nM		
Fc1ccc(-c2nc3c(N4CCN(c5ccccc5)CC4)nccc3[nH]2)cc1F	> 1000 nM					
NCC1CCN(c2nccc3[nH]c(-c4cccc(OC(F)(F)F)c4)nc23)CC1	68 nM	200 µM (≈ 78.3 µg/mL)	190 nM	2900 nM		
Fc1ccc(-c2nc3c(N4CCC(N5CCNCC5)CC4)nccc3[nH]2)cc1C(F)(F)F	36 nM	200 µM (≈ 89.7 µg/mL)	460 nM	34000 nM		
CC(C)(C)N1CCN(CC2CCN(c3nccc4[nH]c(-c5cc(F)cc(F)c5)nc34)CC2)CC1	19 nM	185 µM (≈ 86.7 µg/mL)	47 nM	8600 nM		
Fc1cc(F)cc(-c2nc3c(N4CCC(CN5CCN(CC(F)(F)F)CC5)CC4)nccc3[nH]2)c1	75 nM	180 µM (≈ 89 µg/mL)	160 nM	40000 nM	≤ 3000 nM	
O=S1(=O)CCN(CC2CCN(c3nccc4[nH]c(-c5cc(F)cc(F)c5)nc34)CC2)CC1	1400 nM	< 5 µM		> 50000 nM		
CN1CCOC2(CCN(c3nccc4[nH]c(-c5cc(F)cc(F)c5)nc34)CC2)C1	180 nM	175 µM (≈ 69.9 µg/mL)	320 nM	32000 nM		
CN1CCN(C2CCN(c3nccc4[nH]c(C5CCCC5)nc34)CC2)CC1	> 10000 nM	170 µM (≈ 62.6 µg/mL)				
Fc1ccc(-c2nc3c(N4CCN5CCCC5C4)nccc3[nH]2)cc1F (centres undefined)	220 nM	120 µM (≈ 42.6 µg/mL)	480 nM	32000 nM		
